Measurements as given in ChEMBL document CHEMBL1145922, “1,2-benzisoxazole phosphorodiamidates as novel anticancer prodrugs requiring bioreductive activation” (J Med Chem, 2003).

Assays:
Rattus norvegicus [1] = species: Rattus norvegicus; assay: Metabolic stability after incubation for 30 minutes in rat liver in oxic condition in presence of NADPH; type: functional
Procedure, shortened: (§1)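 Phenobarbital-induced rat liver S-9 fraction, substrate 2.5 mM final, with 5 mM NADPH or no cofactor, 30 min at 37 °C, oxic or nitrogen-purged (hypoxic). Quenched with ice-cold methanol and centrifuged; supernatant analysed by TLC densitometry (ethyl acetate/ethanol eluent) for unchanged parent, reported as % remaining, mean ± SD of three experiments.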

V79 = assay: In vitro cytotoxicity against Chinese hamster lung (V-79 cells) fibroblast determined using sulforhodamine B (SRB) assay; type: functional, cell-based; conditions: Cricetulus griseus
Procedure, shortened: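 V-79 Chinese hamster lung fibroblasts, about 15×10^3 cells/well, preincubated 24 h, then drug at eight concentrations for 48 h, aerobic. Fixed with cold TCA, stained with 0.4% SRB, dye solubilized in 10 mM Tris, read at 564 nm. % growth versus untreated control; first-order decay fit gives IC50. Triplicates, three experiments, mean ± SD.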

Rattus norvegicus [2] = species: Rattus norvegicus; assay: Alkylating Activity after incubation for 30 minutes in rat liver in Hypoxic condition in absence of NADPH; type: functional, organism-based
Procedure, shortened: (§2)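 Phenobarbital-induced rat liver S-9 fraction (17.9 or 18.2 mg/mL protein), substrate 2.5 mM final (added in methanol/water 50:50), NADPH 5 mM or no cofactor, 30 min at 37 °C. Hypoxic samples purged with nitrogen 15–20 min in sealed vials. Stopped with ice-cold methanol, proteins removed; alkylating activity by NBP assay, absorbance at 542 nm, mean of two experiments.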

Rattus norvegicus [3] = species: Rattus norvegicus; assay: Alkylating Activity after incubation for 30 minutes in rat liver in oxic condition in presence of NADPH; type: functional, organism-based; procedure, shortened: as §2
Rattus norvegicus [4] = species: Rattus norvegicus; assay: Alkylating Activity after incubation for 30 minutes in rat liver in Hypoxic condition in presence of NADPH; type: functional, organism-based; procedure, shortened: as §2
Rattus norvegicus [5] = species: Rattus norvegicus; assay: Metabolic stability after incubation for 30 minutes in rat liver in hypoxic condition in absence of NADPH; type: functional; procedure, shortened: as §1
Rattus norvegicus [6] = species: Rattus norvegicus; assay: Alkylating Activity after incubation for 30 minutes in rat liver in oxic condition in absence of NADPH; type: functional, organism-based; procedure, shortened: as §2
Rattus norvegicus [7] = species: Rattus norvegicus; assay: Metabolic stability after incubation for 30 minutes in rat liver in oxic condition in absence of NADPH; type: functional; procedure, shortened: as §1
Rattus norvegicus [8] = species: Rattus norvegicus; assay: Metabolic stability after incubation for 30 minutes in rat liver in hypoxic condition in presence of NADPH; type: functional; procedure, shortened: as §1

| Structure (SMILES) | Compound remaining (Rattus norvegicus [1]) | IC50 (V79) | Absorbance (Rattus norvegicus [2]) | Absorbance (Rattus norvegicus [3]) | Absorbance (Rattus norvegicus [4]) | Compound remaining (Rattus norvegicus [5]) | Absorbance (Rattus norvegicus [6]) | Compound remaining (Rattus norvegicus [7]) | Compound remaining (Rattus norvegicus [8]) |
| --- | --- | --- | --- | --- | --- | --- | --- | --- | --- |
| COc1ccc2c(CCOP(N)(=O)N(CCCl)CCCl)noc2c1 (stereo unspecified) | 46% | 241 µM | 0.42 | 2.31 | 2.35 | 79% | 0.32 | 78% | 45% |
| CCc1noc2ccccc12 |  | > 2000 µM |  |  |  |  |  |  |  |
| NP(=O)(OCCc1noc2ccccc12)N(CCCl)CCCl (stereo unspecified) | 33% | 411 µM | 0.38 | 1.97 | 2.02 | 98% | 0.26 | 97% | 34% |
| NP(=O)(OCCc1noc2ccc([N+](=O)[O-])cc12)N(CCCl)CCCl (stereo unspecified) | 1% | 311 µM | 0.85 |  | 2.23 | 76% |  | 79% | 1% |
